Measurements from ChEMBL document CHEMBL4393654, “Discovery and Early Clinical Development of an Inhibitor of 5-Lipoxygenase Activating Protein (AZD5718) for Treatment of Coronary Artery Disease” (J Med Chem, 2019).
pIC50: −log10 of the molar value. Converted amounts (≈) assume the structure as drawn.

How the values were obtained:
[1] = molecular target: T1, Aryl hydrocarbon receptor (Homo sapiens, UniProt P35869); assay: Agonist activity at AhR in human HepG2 cells assessed as induction of CYP1A1 activity at 0.001 to 30 uM measured after 24 hrs by immunocytochemistry analysis; type: ADME, cell-based; conditions: hepg2, 24 h
T1 sequence (P35869 whole entry): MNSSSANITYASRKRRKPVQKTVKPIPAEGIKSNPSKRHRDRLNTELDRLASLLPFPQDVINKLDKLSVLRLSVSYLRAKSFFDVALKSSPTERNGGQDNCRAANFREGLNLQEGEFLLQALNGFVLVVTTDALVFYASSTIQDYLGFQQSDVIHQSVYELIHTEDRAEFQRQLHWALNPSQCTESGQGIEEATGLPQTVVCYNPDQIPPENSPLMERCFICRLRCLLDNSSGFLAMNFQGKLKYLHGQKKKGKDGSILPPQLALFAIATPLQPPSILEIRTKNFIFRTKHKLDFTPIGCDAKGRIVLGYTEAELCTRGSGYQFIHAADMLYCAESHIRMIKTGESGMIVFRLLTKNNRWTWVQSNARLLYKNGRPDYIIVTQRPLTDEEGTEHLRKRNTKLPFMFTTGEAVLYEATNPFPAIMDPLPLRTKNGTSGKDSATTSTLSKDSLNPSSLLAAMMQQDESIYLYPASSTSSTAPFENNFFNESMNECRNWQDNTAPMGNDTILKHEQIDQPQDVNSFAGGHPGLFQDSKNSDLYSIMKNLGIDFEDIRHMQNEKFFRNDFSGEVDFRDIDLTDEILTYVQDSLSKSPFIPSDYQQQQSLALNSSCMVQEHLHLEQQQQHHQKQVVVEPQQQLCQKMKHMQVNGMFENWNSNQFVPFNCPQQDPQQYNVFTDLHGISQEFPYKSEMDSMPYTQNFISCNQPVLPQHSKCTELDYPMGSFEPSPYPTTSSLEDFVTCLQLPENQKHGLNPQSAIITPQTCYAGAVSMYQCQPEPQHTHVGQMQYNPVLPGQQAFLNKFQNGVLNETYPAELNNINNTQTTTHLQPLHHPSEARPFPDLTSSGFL

[2] = molecular target: Sodium channel protein type 5 subunit alpha (Homo sapiens, UniProt Q14524); assay: Inhibition of human NaV1.5 by Ion-work electrophysiology assay
[3] = Mutagenicity in Salmonella typhimurium TA98 in presence of rat S9 fraction by Ames test; type: toxicity, subcellular; conditions: salmonella enterica subsp. enterica serovar typhimurium
In short: (§1)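 Ames bacterial mutagenicity test in S. typhimurium TA98 and TA100. Run with and without metabolic activation by rat S9 fraction.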

[4] = Cardiotoxicity in anesthetized Beagle dog assessed as effect on cardiac contractility administered for 2 days as 45 mins iv infusion followed by compound washout and subsequent adrenaline dosing for 2 days as 10 mins iv infusion; type: toxicity, organism-based, Canis lupus familiaris; conditions: in vivo
[5] = Intrinsic clearance in rat hepatocytes assessed per million cells at 1 uM measured after 2 to 60 mins by LC-MS/MS analysis; type: ADME, cell-based, Hepatocyte; conditions: read-out: CLH
In short: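 Rat hepatocyte incubation of the compound; intrinsic clearance measured after incubation.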

[6] = molecular target: Voltage-gated inwardly rectifying potassium channel KCNH2 (Homo sapiens, UniProt Q12809); assay: Inhibition of human ERG by Ion-work assay
Cytochrome P450 2C8 = molecular target: T2, Cytochrome P450 2C8 (Homo sapiens, UniProt P10632); assay: Inhibition of recombinant human CYP2C8 expressed in Escherichia coli using luciferin-ME as substrate by fluorescence assay; type: ADME
T2 sequence (P10632 whole entry): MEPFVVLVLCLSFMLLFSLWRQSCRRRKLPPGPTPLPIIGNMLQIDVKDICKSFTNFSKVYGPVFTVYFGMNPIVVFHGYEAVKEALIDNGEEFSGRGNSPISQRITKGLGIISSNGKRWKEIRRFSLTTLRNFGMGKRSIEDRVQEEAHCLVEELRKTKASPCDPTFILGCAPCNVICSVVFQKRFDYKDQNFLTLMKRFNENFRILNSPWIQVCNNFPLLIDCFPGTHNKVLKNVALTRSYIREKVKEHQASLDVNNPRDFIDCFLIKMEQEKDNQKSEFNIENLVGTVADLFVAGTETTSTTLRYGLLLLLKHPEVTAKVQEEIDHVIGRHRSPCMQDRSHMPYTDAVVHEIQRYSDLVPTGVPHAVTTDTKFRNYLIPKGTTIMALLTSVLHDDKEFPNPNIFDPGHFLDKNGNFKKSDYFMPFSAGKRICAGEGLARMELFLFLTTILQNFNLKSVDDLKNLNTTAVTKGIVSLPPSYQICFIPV

[7] = Mutagenicity in Salmonella typhimurium TA100 in presence of rat S9 fraction by Ames test; type: toxicity, subcellular; conditions: salmonella enterica subsp. enterica serovar typhimurium; in short: as §1
[8] = Mutagenicity in Salmonella typhimurium TA100 in absence of rat S9 fraction by Ames test; type: toxicity; conditions: salmonella enterica subsp. enterica serovar typhimurium; in short: as §1
[9] = Inhibition of phospholipidosis in rat H42EC3 cells assessed as reduction in NBD-PE accumulation by SYTOX orange staining-based high content imaging analysis; type: cell-based
[10] = Protein binding in Sprague-Dawley rat plasma assessed as unbound fraction by equilibrium dialysis method; type: ADME, cell-free
[11] = Aqueous solubility of the compound in pH 7.4 phosphate buffer measured after 24 hrs by LC-MS/MS-based shake flask method; type: physicochemical
[12] = Mutagenicity in Salmonella typhimurium TA98 in absence of rat S9 fraction by Ames test; type: toxicity; conditions: salmonella enterica subsp. enterica serovar typhimurium; in short: as §1
[13] = molecular target: T3, A-type potassium channel modulatory protein KCNIP2 (Homo sapiens, UniProt Q9NS61); assay: Inhibition of human KChip2.2 by Ion-work electrophysiology assay
T3 sequence (Q9NS61 whole entry): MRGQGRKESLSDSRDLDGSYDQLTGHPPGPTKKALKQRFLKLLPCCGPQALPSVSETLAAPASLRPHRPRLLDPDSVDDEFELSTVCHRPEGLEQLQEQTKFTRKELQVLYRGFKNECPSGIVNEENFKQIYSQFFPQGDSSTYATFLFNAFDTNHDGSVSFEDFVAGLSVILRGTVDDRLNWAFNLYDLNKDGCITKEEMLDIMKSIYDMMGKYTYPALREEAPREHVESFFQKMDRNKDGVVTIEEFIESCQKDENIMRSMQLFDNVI

Cytochrome P450 2C19 = Cytochrome P450 2C19 (Homo sapiens, UniProt P33261); assay: Inhibition of recombinant human CYP2C19 expressed in Escherichia coli using CEC as substrate by fluorescence assay; type: ADME
[14] = Octanol-phosphate buffer partition co-efficient, log D of the compound at pH 7.4 after 2 hrs by LC-MS/MS-based shake flask method; type: physicochemical
In short: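 Distribution between octanol and water at pH 7.4.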

Sequence of Sodium channel protein type 5 subunit alpha (Q14524 whole entry): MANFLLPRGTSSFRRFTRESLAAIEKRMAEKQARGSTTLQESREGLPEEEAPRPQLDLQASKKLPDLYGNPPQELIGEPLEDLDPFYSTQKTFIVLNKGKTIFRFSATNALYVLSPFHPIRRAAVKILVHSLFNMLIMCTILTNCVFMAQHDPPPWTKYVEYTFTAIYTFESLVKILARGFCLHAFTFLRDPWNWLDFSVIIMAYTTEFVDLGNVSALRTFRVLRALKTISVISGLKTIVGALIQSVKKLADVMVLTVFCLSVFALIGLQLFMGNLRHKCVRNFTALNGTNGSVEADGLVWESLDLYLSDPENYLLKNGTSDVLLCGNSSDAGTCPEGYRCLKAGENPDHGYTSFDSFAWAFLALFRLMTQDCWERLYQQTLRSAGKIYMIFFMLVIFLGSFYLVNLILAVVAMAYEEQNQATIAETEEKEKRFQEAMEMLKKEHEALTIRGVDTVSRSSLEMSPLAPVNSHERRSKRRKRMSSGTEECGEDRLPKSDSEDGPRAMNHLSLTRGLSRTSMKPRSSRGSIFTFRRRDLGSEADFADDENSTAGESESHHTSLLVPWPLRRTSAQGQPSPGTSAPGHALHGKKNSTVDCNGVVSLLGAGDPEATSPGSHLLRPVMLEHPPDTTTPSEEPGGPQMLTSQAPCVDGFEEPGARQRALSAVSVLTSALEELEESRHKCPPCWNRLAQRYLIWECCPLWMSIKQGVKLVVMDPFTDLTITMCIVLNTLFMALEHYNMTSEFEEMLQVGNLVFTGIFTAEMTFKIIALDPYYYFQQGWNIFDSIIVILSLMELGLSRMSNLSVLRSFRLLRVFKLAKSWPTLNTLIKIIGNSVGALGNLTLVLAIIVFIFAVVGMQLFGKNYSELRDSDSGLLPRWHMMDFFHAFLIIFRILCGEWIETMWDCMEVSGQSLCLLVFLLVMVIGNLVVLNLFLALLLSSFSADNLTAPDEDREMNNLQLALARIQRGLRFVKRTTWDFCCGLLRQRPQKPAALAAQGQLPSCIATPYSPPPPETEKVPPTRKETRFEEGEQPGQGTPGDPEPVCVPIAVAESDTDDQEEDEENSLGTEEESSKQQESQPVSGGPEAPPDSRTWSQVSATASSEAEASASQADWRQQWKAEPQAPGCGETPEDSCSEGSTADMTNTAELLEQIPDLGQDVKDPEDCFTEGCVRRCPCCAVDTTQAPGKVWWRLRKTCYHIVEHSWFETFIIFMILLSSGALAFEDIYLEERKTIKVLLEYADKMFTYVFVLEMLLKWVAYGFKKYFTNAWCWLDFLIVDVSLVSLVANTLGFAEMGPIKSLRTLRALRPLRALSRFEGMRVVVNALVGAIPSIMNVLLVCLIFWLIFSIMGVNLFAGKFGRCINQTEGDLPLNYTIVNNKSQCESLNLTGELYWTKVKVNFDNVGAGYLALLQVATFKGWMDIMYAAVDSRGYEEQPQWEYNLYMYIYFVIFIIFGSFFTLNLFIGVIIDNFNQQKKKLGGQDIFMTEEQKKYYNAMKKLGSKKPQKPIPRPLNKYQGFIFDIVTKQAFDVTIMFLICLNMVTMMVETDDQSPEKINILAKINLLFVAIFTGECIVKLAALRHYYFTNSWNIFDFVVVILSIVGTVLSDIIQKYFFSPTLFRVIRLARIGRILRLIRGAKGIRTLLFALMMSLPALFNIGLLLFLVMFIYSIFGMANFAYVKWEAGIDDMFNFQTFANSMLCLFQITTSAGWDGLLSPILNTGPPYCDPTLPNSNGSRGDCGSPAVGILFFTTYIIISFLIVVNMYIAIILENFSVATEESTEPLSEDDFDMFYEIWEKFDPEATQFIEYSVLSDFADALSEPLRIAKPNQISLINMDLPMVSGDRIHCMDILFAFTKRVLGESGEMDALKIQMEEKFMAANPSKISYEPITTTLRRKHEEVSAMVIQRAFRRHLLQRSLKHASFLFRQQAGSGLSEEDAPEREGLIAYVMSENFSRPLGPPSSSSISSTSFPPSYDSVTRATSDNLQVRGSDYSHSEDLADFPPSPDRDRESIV
Sequence of Cytochrome P450 2C19 (P33261 whole entry): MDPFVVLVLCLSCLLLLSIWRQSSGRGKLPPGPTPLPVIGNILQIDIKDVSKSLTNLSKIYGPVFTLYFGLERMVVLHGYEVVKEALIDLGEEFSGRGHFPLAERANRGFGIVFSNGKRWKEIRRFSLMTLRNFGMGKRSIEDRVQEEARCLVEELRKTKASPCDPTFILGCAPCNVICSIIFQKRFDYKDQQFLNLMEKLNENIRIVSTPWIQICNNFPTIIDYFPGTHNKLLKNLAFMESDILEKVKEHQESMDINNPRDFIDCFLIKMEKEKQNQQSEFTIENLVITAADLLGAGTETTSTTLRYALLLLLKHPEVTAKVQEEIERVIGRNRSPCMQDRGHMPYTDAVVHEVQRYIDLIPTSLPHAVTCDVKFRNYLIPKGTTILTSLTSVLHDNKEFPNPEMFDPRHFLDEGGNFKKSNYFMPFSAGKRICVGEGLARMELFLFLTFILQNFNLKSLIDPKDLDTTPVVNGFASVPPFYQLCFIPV
Sequence of Voltage-gated inwardly rectifying potassium channel KCNH2 (Q12809 whole entry): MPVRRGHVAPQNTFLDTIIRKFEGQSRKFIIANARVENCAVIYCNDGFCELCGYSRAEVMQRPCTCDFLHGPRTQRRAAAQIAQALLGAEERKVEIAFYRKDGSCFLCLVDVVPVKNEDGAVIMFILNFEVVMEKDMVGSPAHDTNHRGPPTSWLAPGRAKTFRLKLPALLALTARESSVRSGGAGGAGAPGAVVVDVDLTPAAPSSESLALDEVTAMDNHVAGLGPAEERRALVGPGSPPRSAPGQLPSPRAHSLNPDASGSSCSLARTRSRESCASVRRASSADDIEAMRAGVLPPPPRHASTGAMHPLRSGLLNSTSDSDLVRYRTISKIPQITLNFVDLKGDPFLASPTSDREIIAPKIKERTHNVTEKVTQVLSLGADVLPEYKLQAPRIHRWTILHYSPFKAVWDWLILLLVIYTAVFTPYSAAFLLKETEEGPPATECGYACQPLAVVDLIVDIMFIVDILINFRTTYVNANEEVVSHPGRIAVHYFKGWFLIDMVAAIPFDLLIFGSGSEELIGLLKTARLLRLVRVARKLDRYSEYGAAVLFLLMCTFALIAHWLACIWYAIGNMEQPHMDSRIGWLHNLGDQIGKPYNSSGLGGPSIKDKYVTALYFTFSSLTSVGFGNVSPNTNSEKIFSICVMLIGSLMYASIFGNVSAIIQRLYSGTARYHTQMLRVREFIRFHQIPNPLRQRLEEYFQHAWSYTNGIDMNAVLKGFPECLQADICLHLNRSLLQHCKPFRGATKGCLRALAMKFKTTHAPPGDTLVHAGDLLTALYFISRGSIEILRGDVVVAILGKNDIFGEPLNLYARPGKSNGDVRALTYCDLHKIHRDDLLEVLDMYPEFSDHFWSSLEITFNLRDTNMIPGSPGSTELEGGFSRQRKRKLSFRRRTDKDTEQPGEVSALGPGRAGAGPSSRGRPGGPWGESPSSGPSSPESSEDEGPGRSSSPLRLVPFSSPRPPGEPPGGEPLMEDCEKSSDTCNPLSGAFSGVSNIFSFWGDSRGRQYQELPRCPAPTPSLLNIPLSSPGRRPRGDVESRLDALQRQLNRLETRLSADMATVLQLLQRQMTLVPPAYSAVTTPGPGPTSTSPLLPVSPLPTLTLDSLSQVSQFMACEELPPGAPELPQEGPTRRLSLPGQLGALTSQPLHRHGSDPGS

SMILES | Activity [1] | pIC50 [2] | Activity [3] | Activity [4] | hepatocyte CLint at 1 µM [5] | pIC50 [6] | pIC50 (Cytochrome P450 2C8) | Activity [7] | Activity [8] | inhibition (INH) [9] | fraction unbound [10] | solubility thermodynamic at 24 h [11] | Activity [12] | pIC50 [13] | pIC50 (Cytochrome P450 2C19) | logD at 2 h [14]
Cc1cc(-c2ccc(C(=O)[C@@H]3CCCC[C@H]3C(=O)Nc3cnn(C)c3S(N)(=O)=O)cc2)[nH]n1 | Not Active | < 4.48 | Non-Toxic | Non-Toxic | 9.7 µL/min/1e6 cells | < 4.48 | < 4.70 | Non-Toxic | Non-Toxic | Non-Toxic | 0.014 | 79.7 µM (≈ 37.5 µg/mL) | Non-Toxic | < 4.48 | < 4.70 | 3.4
Cc1cc(-c2ccc(C(=O)[C@@H]3CCCC[C@H]3C(=O)Nc3cnn4c3C(=O)NCC4)cc2)[nH]n1 | Not Active | < 4.48 | Non-Toxic | Non-Toxic | 13.8 µL/min/1e6 cells | < 4.48 | < 4.70 | Non-Toxic | Non-Toxic | Non-Toxic | 0.024 | 104 µM (≈ 46.4 µg/mL) | Non-Toxic | < 4.48 | < 4.70 | 2.9
Cc1cc(-c2ccc(C(=O)[C@@H]3CCCC[C@H]3C(=O)Nc3cnn(C)c3C(=O)NOC(C)(C)C)cc2)[nH]n1 | Not Active | < 4.48 | Non-Toxic | Toxic | 19.5 µL/min/1e6 cells | < 4.48 | < 4.70 | Non-Toxic | Non-Toxic | Non-Toxic | < 0.0004 | 208 µM (≈ 105 µg/mL) | Non-Toxic | < 4.48 | < 4.70 | 3.3
